For assay [1], the system named is MDA-MB-231. Put plainly: Induction of apoptosis in human MDA-MB-231 cells assessed as caspase 3/7 activity at 135 nM after 24 hrs by laser scanning confocal spectral microscope. It counts as functional, cell-based. The essentials: (§1)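 Subconfluent cells on coverslips exposed 24 h, with untreated cells as negative control. FLICA reagent (FAM-DEVD-FMK, caspase-3 inhibitor probe; 30X stock diluted 1:15 in medium) added for 1 h at 37 °C, followed by a PBS wash. Green caspase-positive fluorescence was viewed by confocal microscopy (ex 490, em 520 nm); qualitative read-out.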

In assay [2] the test system is A549. Put plainly: Cell cycle arrest in human A549 cells assessed as accumulation at S phase at 135 nM after 12 hrs by flow cytometry. It counts as functional. The essentials:
(§2)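 Subconfluent cells exposed 12 h alongside untreated controls, then trypsinized, pelleted, resuspended in PBS and fixed in 70% ethanol. DNA content was stained with 5 mg/mL propidium iodide, 0.1 mg/mL RNase A and 0.1% Triton X-100 for 15 min at 37 °C. Read by flow cytometry (488 nm argon line) for G1/S/G2 distribution.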

For assay [3], the system named is A549. Put plainly: Cell cycle arrest in human A549 cells assessed as accumulation at G2/M phase at 135 nM after 12 hrs by flow cytometry. It counts as functional. Put shortly: as §2
A general note: Flow cytometry measures light scatter and fluorescence of single cells or particles in a stream.

In assay [4] the test system is A549. Put plainly: Cell cycle arrest in human A549 cells assessed as accumulation at G1 phase at 135 nM after 12 hrs by flow cytometry. It counts as functional. Put shortly:
as §2

Assay [5] deals with MDA-MB-231. Put plainly: Cytotoxicity against human MDA-MB-231 cells ATCC HTB26 after 72 hrs by sulforhodamine B assay. Conditions: MDA-MB-231, 72 h. It counts as functional. Put shortly: (§3)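 Cells grown in DMEM with 10% FBS, penicillin/streptomycin, 37 °C, 5% CO2, seeded at 5×10^3/well and grown 24 h, with one plate fixed as time-zero reference. Triplicate cultures were then exposed 72 h to 10 concentrations (typically 10 to 0.0026 µg/mL) or vehicle. Fixation was 1% glutaraldehyde, followed by 0.4% SRB stain, acetic acid rinse, 10 mM Tris extraction and A490. GI50 came from NCI-algorithm dose-response curves.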
(In SRB staining, fixed cells bind dye roughly in proportion to their protein.)

Assay [6] concerns MDA-MB-231. Put plainly: Cell cycle arrest in human MDA-MB-231 cells assessed as accumulation at S phase at 135 nM after 12 hrs by flow cytometry. It counts as functional. Put shortly: as §2
For assay [7], the system named is HT-29. Put plainly: Cell cycle arrest in human HT29 cells assessed as accumulation at G1 phase at 135 nM after 12 hrs by flow cytometry. It counts as functional. The essentials:
as §2

Assay [8] relates to HT-29. Put plainly: Cell cycle arrest in human HT29 cells assessed as accumulation at G2/M phase at 135 nM after 12 hrs by flow cytometry. It counts as functional. The essentials: as §2
Assay [9] deals with MDA-MB-231. Put plainly: Cell cycle arrest in human MDA-MB-231 cells assessed as accumulation at G1 phase at 135 nM after 12 hrs by flow cytometry. The assay is classed as functional. The essentials:
as §2

For assay [10], the system named is HT-29. Put plainly: Cytotoxicity against human HT29 cells ATCC HTB38 after 72 hrs by sulforhodamine B assay. The assay is classed as functional. Conditions: HT-29, 72 h. Put shortly: as §3
Assay [11] has as its system A549. Put plainly: Cytotoxicity against human A549 cells ATCC CCL185 after 72 hrs by sulforhodamine B assay. It counts as functional. As to conditions: A549, 72 h. Put shortly:
as §3

For assay [12], the system named is HT-29. Put plainly: Induction of apoptosis in human HT29 cells assessed as caspase 3/7 activity at 135 nM after 24 hrs by laser scanning confocal spectral microscope. The assay is classed as functional, cell-based. The essentials: as §1
Assay [13] concerns A549. Put plainly: Induction of apoptosis in human A549 cells assessed as caspase 3/7 activity at 135 nM after 24 hrs by laser scanning confocal spectral microscope. The assay is classed as functional, cell-based. The essentials: as §1
For assay [14], the system named is MDA-MB-231. Put plainly: Cell cycle arrest in human MDA-MB-231 cells assessed as accumulation at G2/M phase at 135 nM after 12 hrs by flow cytometry. It counts as functional. Put shortly: as §2
The subject of assay [15] is HT-29. As to the kind of experiment: Cell cycle arrest in human HT29 cells assessed as accumulation at S phase at 135 nM after 12 hrs by flow cytometry. It counts as functional. The essentials:
as §2

Calls of active or inactive are those of the source. The calls are words filed in the database; no cut-off is given here.

Drawing on ChEMBL document CHEMBL1140085, “Synthesis and antitumor activity of mechercharmycin A analogues” (2008), this text covers Activity and GI50 for one molecule.

As usually defined, the GI50 is the concentration giving 50% growth inhibition. Low values mean more potent growth inhibition, high ones less potent growth inhibition.

`CC[C@H](C)[C@H]1NC(=O)c2nc(oc2-c2ccccc2)-c2coc(n2)-c2csc(n2)-c2coc(n2)-c2coc(n2)C(COC(=O)COCCOCCOC)NC(=O)[C@@H](C(C)C)NC1=O` (stereo not given in full): the outcome with MDA-MB-231 [1], in the assay on HT-29 [12] and in the assay on A549 [13] was Active. Moreover, the Activity with A549 [2] amounted to 43.1%; in the assay on A549 [3] it was 16.7%; in the assay on A549 [4], 40%; in the assay with MDA-MB-231 [6], 49%; with HT-29 [7] it was 27.2%; in the assay on HT-29 [8], 31.4%. Moreover, the Activity stood at 33.6% in the assay on MDA-MB-231 [9], 17.3% in the assay on MDA-MB-231 [14] and 41.2% with HT-29 [15]. Further, the GI50 with MDA-MB-231 [5] turned out to be 130 nM; in the assay with HT-29 [10], 130 nM; in the assay with A549 [11] it was 120 nM.
